Test results reported in ChEMBL document CHEMBL1208706, “Synthesis, antidepressant evaluation and QSAR studies of novel 2-(5H-[1,2,4]triazino[5,6-b]indol-3-ylthio)-N-(substituted phenyl)acetamides” (2010).

These molecules were tested on Mus musculus (assay: Antidepressant activity in Swiss albino mouse assessed as reduction of immobility duration at 30 mg/kg, ip administered 3 times for 24 hrs measured after 1 hr last post dose by tail suspension test). Details: route intraperitoneal.
Format: functional
Design: scale not given: the % may be the effect or the level left
In short: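 Adult male Swiss albino mice (22 ± 2 g), housed with controlled humidity, temperature and day-night cycle. Compound in DMSO given ip at 30 mg/kg at t = 0, 18 and 24 h; vehicle controls got DMSO ip at 5 mL/kg. Tail suspension run 1 h after the final dose, immobility scored over 6 min. %DID = [(A − B)/A] × 100 against control; n = 6, mean ± SEM, one-way ANOVA with Dunnett's test.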
`COc1ccc(NC(=O)CSc2nnc3c(n2)[nH]c2ccccc23)cc1` gave an Activity of 20.82%.
Molecule `O=C(CSc1nnc2c(n1)[nH]c1ccccc12)Nc1ccc(Br)cc1` has an Activity of 67.59%.
Work on `O=C(CSc1nnc2c(n1)[nH]c1ccccc12)NCc1ccccc1` yielded an Activity of 56.75%.
For `COc1ccccc1NC(=O)CSc1nnc2c(n1)[nH]c1ccccc12`, the Activity was 24.3%.
`O=C(CSc1nnc2c(n1)[nH]c1ccccc12)Nc1cccc(Br)c1` was tested, and the Activity was 66.57%.
With `O=C(CSc1nnc2c(n1)[nH]c1ccccc12)Nc1ccccc1` the Activity was 70.62%.
`Cc1ccccc1NC(=O)CSc1nnc2c(n1)[nH]c1ccccc12` showed an Activity of 20.87%.
`O=C(CSc1nnc2c(n1)[nH]c1ccccc12)Nc1ccccc1Cl` showed an Activity of 51.89%.
With `O=C(CSc1nnc2c(n1)[nH]c1ccccc12)Nc1ccccc1Br` the Activity was 42.84%.
Molecule `O=C(CSc1nnc2c(n1)[nH]c1ccccc12)Nc1ccccc1[N+](=O)[O-]` has an Activity of 42.66%.
For `Cc1cccc(NC(=O)CSc2nnc3c(n2)[nH]c2ccccc23)c1`, the Activity was 26.29%.
For `COc1cccc(NC(=O)CSc2nnc3c(n2)[nH]c2ccccc23)c1`, the Activity was 31.08%.
Work on `O=C(CSc1nnc2c(n1)[nH]c1ccccc12)Nc1cccc(Cl)c1` yielded an Activity of 57.15%.
Work on `O=C(CSc1nnc2c(n1)[nH]c1ccccc12)Nc1cccc([N+](=O)[O-])c1` yielded an Activity of 58.75%.
Molecule `O=C(CSc1nnc2c(n1)[nH]c1ccccc12)Nc1ccc(Cl)cc1` has an Activity of 68.33%.
`Cc1ccc(NC(=O)CSc2n[nH]c3c4ccccc4nc-3n2)cc1` gave an Activity of 30.57%.
In the case of `O=C(CSc1n[nH]c2c3ccccc3nc-2n1)NC1CCCCC1`, the Activity is reported as 47.51%.
`O=C(CSc1nnc2c(n1)[nH]c1ccccc12)Nc1ccc([N+](=O)[O-])cc1` was tested, and the Activity was 62.35%.
`CNCCC(Oc1ccc(C(F)(F)F)cc1)c1ccccc1` (stereo unspecified) [FLUOXETINE] showed an Activity of 69.48%.
`CN(C)CCCN1c2ccccc2CCc2ccccc21` [IMIPRAMINE] showed an Activity of 60.58%.
Work on `O=C(NCCN1CCOCC1)c1ccc(Cl)cc1` [MOCLOBEMIDE] yielded an Activity of 68.16%.
